Measured values taken from PubChem BioAssay.
The source made the active and inactive calls.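 The calls were made as follows, unless noted: active = compounds giving at least 50% inhibition in the cell-based MKP-3 phosphatase rescue imaging test; inactive = the rest.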

Tests used:
[1] = inhibitors of TNFa-induced NFkB p65 translocation, primary screen, imaging, HUVEC, MLSMR starter and 10KST1 sets (AID 438;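 active = inhibition above 20% together with a positive visual image hit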;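 also: compound added about 3h40 before a 20 min TNFalpha stimulation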;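 as to inhibition: signal is the nuclear over cytoplasmic p65 intensity ratio per well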); conditions: HUVEC TNFa-induced p65 nuclear translocation; cell count: measured here: nuclei count (cytotoxicity indicator), at 2.08 µM; inhibition: at 2 µM, stronger effect = higher value, 0% TNFa-plus-vehicle, 100% no-TNFa wells
[2] = endothelial E-selectin expression blockers – imaging, HUVEC, immunofluorescence, MLSMR starter and 10KST1 sets, primary screen (AID 487;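 active = visually confirmed hit in the image check and inhibition above 20%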;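 as to inhibition: signal is fraction of cell area covered by stained E-selectin grains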;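 as to nuclei count: 100% = median nuclei count of all wells on the same plate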); conditions: HUVEC TNFalpha-induced E-selectin immunofluorescence imaging, at 2 µM; inhibition: stronger effect = higher value; nuclei count: measured here: cell number, toxicity
[3] = Primary imaging screen for DUSP6 inhibitors that restore phospho-Erk in transfected HeLa cells, chemical complementation (AID 609); conditions: HeLa MKP-3 transfected, phospho-Erk imaging KS statistic, at 10 µM, cells stimulated with TPA for 15 min;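 as to inhibition: phospho-Erk level distribution per well compared with pooled transfected vehicle control wells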
[4] = target: Dual specificity protein phosphatase 6 (Homo sapiens) (UniProt Q16828); experiment: as above; conditions: HeLa MKP-3 transfected, phospho-Erk imaging KS statistic; at 10 µM; stronger effect = higher value; cells stimulated with TPA for 15 min
[5] = target: Voltage-gated potassium channel subunit beta-2 (Rattus norvegicus) (UniProt P62483); experiment: inhibitors of rat Kvbeta2 reductase activity – biochemical, NADPH fluorescence, primary screen (AID 622;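 active = fluorescence slope higher than the sample average by over 3 SD, cut at about -0.22 in these data, passing the limit was not always enough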;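 also: slope of raw intensity against log time taken from 70 to 1610 s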); conditions: recombinant KvBeta, 4-cyanobenzaldehyde reduction, at 10 µM, stronger effect = higher value
[6] = target: Voltage-gated potassium channel subunit beta-2 (Rattus norvegicus) (UniProt P62483); experiment: enhancers of rat Kvbeta2 NADPH turnover – biochemical, NADPH fluorescence, primary screen (AID 623;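 active = NADPH fluorescence slope more negative than the mean of all samples by about 3 SD, 99.7% confidence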;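 also: fluorescence intensity change per second fitted from 20 to 320 s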); conditions: Recombinant KvBeta, NADPH fluorescence decrease slope, 10 min; at 10 µM; stronger effect = lower value
[7] = target: Alpha-2C adrenergic receptor (Homo sapiens) (UniProt P18825); experiment: compounds altering alpha2C-coupled GIRK flux – cell-based, HEK293 alpha2C/GIRK1/2, thallium flux, primary screen (AID 624;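 active = fluorescence slope after compound addition differing from the mean of all screened samples at 99.7% confidence, in either direction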;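 also: slope of fluorescence ratio to pre-addition baseline per second over 15 to 24 s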); conditions: thallium flux BTC fluorescence, at 10 µM, actives lie on both sides
[8] = inhibitors of larval lipid processing in zebrafish, primary screen, whole organism, PED6 fluorescence, gall bladder and intestine (AID 686;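 active = a full or partial loss of lipid-probe fluorescence in the fish gall bladder, intestine or both, judged by eye; inactive = no fluorescence loss, or compound toxic to the fish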;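 also: larvae 5 to 7 days old with five fish per well; signal comes from phospholipase A2 cleavage of quenched PED6 carried via bile; overnight exposure to compound and PED6 before scoring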); conditions: Zebrafish larvae PED6 lipid processing, fluorescence scoring; screened at 20 µM (by protocol)
Procedure, shortened: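 Also added: quenched phospholipase substrate PED6, 100 nM final, ingested by larvae; System: zebrafish larvae, 5-7 d; Quantity: 5 larvae per well; Compound: 20 µM single dose; Schedule: overnight compound and PED6 incubation; Read-out: visual per-well fluorescence inhibition score; Measured by: By-eye fluorescence microscopy; Medium: E3.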

[9] = loss of swimming-algae plug formation – whole organism, Chlamydomonas reinhardtii, WT vs cilia-less mutant, absorbance, 96-well, primary screen (AID 463189;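 active = inhibition at or above 50% relative to wild type and mutant plate controls; inactive = inhibition below 50%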;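 also: 0% = wild type cc124 cells in DMSO and 100% = ciliumless bld1 mutant cells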); conditions: Chlamydomonas reinhardtii gravitaxis, OD600 absorbance, 2 days; at 10 µM; stronger effect = higher value
[10] = measured here: cell density z-score
[11] = measured here: nuclear c-Myc green intensity z-score
[12] = measured here: nuclear pErk red intensity z-score, stronger effect = higher value

Sequence of Alpha-2C adrenergic receptor (Homo sapiens) (P18825 whole entry, looked up): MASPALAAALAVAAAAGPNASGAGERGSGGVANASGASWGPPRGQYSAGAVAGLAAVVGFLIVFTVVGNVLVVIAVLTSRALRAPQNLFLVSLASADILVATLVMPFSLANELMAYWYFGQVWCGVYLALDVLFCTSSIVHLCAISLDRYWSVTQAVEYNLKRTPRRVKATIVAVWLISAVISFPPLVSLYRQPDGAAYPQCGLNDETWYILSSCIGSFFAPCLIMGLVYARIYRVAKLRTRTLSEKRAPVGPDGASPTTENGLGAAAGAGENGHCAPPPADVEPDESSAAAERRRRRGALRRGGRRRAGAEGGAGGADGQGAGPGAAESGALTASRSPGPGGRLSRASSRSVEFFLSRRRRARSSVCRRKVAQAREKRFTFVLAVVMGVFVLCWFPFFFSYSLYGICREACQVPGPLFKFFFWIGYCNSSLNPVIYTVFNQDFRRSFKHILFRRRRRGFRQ
Sequence of Voltage-gated potassium channel subunit beta-2 (Rattus norvegicus) (P62483 whole entry, looked up): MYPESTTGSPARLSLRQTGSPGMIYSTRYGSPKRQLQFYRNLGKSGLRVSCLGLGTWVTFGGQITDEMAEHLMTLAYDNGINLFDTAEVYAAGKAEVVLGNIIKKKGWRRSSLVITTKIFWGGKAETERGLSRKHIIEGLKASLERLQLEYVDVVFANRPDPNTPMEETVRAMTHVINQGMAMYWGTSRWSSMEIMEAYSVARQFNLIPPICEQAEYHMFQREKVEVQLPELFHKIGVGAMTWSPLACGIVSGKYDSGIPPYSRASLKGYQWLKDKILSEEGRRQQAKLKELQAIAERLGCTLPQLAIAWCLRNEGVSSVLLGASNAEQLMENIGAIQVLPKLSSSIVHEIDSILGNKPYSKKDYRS
Sequence of Dual specificity protein phosphatase 6 (Homo sapiens) (Q16828 whole entry, looked up): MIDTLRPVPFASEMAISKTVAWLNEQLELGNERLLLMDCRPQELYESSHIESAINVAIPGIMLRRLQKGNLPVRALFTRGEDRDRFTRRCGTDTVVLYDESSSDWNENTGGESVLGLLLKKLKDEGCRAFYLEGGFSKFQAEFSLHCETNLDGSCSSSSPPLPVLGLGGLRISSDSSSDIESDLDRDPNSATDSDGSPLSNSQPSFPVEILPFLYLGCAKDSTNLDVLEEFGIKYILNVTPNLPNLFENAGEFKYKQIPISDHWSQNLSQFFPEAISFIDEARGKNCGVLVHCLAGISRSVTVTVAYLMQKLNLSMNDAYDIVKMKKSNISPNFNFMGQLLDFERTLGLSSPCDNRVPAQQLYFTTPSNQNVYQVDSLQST

| Structure (SMILES) | cell count [1] | inhibition [1] | inhibition [2] | nuclei count [2] [%] | z-score [3, 10] | z-score [3, 11] | z-score [3, 12] | inhibition [4] | fluorescence slope [5] | NADPH fluorescence slope [6] | slope [7] | outcome [8] | inhibition [9] |
| --- | --- | --- | --- | --- | --- | --- | --- | --- | --- | --- | --- | --- | --- |
| CCOc1ccc(-c2nnc3sc(-c4ccccc4OC)nn23)cc1 | 613 | -5.4% (inactive) | 36% (inactive) | 174 | -0.391 | 2.01 | -1.56 | -9.66% (inactive) | -0.403 (inactive) | -0.000132 (inactive) | 0.00485 (inactive) | inactive | 0.927% (inactive) |
| COC(=O)CN(c1cc(OC)ccc1OC)S(=O)(=O)c1ccc(OC)c(OC)c1 | 365 | -5% (inactive) | -37.1% (inactive) | 130 | -0.822 | 0.297 | -0.958 | -2.59% (inactive) | -0.417 (inactive) | -0.000193 (inactive) | 0.00438 (inactive) | inactive | -0.193% (inactive) |
| Cc1ccc2c(c1)C(CCN)C(=O)N2Cc1ccccc1 (stereo not given) | 622 | -12.2% (inactive) | -11.3% (inactive) | 154 | 0.106 | 0.432 | 0.437 | -15% (inactive) | -0.424 (inactive) | -3.4e-05 (inactive) | 0.00511 (inactive) | inactive | 9.26% (inactive) |
| Cn1nnnc1-c1cc(Br)ccc1NC(=O)c1ccccc1 | 397 | -1.8% (inactive) | -2.9% (inactive) | 93.6 | -0.94 | 1.01 | -1.17 | -8.27% (inactive) | -0.39 (inactive) | 7.2e-07 (inactive) | 0.00973 (inactive) | inactive | -4.44% (inactive) |
| S=c1[nH]nc(-c2ccccc2)n1Cc1ccccc1 | 506 | 0% (inactive) | -83.3% (inactive) | 170 | 0.046 | 1.63 | -0.862 | 7.48% (inactive) | -0.391 (inactive) | -9.1e-05 (inactive) | 0.00591 (inactive) | inactive | -5.83% (inactive) |
| COc1cc(C2C(C#N)=C(N)Oc3cc(C)n(CCN4CCOCC4)c(=O)c32)cc(OC)c1OC (stereo not given) | 388 | 4% (inactive) | -116% (inactive) | 142 | -0.238 | -0.479 | -0.461 | -4.7% (inactive) | -0.468 (inactive) | -4.4e-05 (inactive) | 0.0078 (inactive) | inactive | -6.44% (inactive) |
| COc1cc(-c2nn3c(C4CCCCC4)nnc3s2)cc(OC)c1OC | 535 | -28.6% (inactive) | -115% (inactive) | 167 | -1.15 | 0.143 | 1.4 | -7.86% (inactive) | -0.479 (inactive) | -0.000183 (inactive) | 0.00564 (inactive) | inactive | 12.1% (inactive) |
| CC(C)c1nc(N2CCOCC2)c(C#N)c2c1CCC2 | 533 | 2.9% (inactive) | -92.4% (inactive) | 140 | 0.739 | -0.974 | -0.00414 | 10.5% (inactive) | -0.511 (inactive) | 3.3e-06 (inactive) | 0.0055 (inactive) | inactive; toxic | -0.955% (inactive) |
| CC1CN(C2CCN(C(=O)COc3ccccc3)CC2)CC(C)O1 (stereo not given) | 357 | -12.6% (inactive) | -160% (inactive) | 111 | -0.694 | 1.72 | -2.62 | 1.75% (inactive) | -0.455 (inactive) | -1.3e-05 (inactive) | 0.00556 (inactive) | inactive | -3.28% (inactive) |
| Cc1sccc1C1C(C#N)=C(N)SC(N)=C1C#N | 693 | -19.1% (inactive) | -22.1% (inactive) | 167 | 0.12 | -0.636 | 1.06 | 16% (inactive) | -0.345 (inactive) | -2.2e-05 (inactive) | 0.00967 (inactive) | inactive | -2.96% (inactive) |
